Where no end group is shown, it is not given here. [ ]: non-standard residue; d: D form. The star is where a group is joined. Biotin = O=C1N[C@H]2[C@H](CS[C@H]2CCCCC(=O)*)N1; TTDS = NCCCOCCOCCOCCCNC(=O)CCC(=O)*; pS = N[C@@H](COP(=O)(O)O)C(=O)O
What was measured:
GORASP1 PDZ = test: holdup assay; type: binding, human; conditions: ~4 μM PDZ; for binding intensity (BI): fraction of PDZ depleted, biotinylated RSK1_725–735, triplicates; for Kd: read-out: KD, estimated, from BI, estimated 17 μM peptide
How it was run: (§1)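 Automated holdup against N-terminally biotinylated (TTDS linker) RSK1 725–735 peptides, unphosphorylated and phosphorylated, in triplicate. PDZome v2 clones were codon-optimized and expressed in E. coli, with soluble lysate adjusted to ~4 μM. BI is the PDZ fraction depleted from the fluid phase.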

LAP2 PDZ = test: holdup assay; type: binding, human; conditions: ~4 μM PDZ; for binding intensity (BI): fraction of PDZ depleted, biotinylated RSK1_725–735, triplicates
How it was run: as §1

SHANK3 PDZ = test: holdup assay; type: binding, human; conditions: ~4 μM PDZ; for binding intensity (BI): fraction of PDZ depleted, biotinylated RSK1_725–735, triplicates; for Kd: read-out: KD, estimated, from BI, estimated 17 μM peptide
How it was run: as §1

GOPC PDZ = GOPC PDZ (Homo sapiens, UniProt Q9HD26); test: holdup assay; type: binding; conditions: fraction of PDZ depleted; ~4 μM PDZ; biotinylated RSK1_725–735; triplicates
SNX27 PDZ = SNX27 PDZ (Homo sapiens, UniProt Q96L92); test: holdup assay; type: binding; conditions: ~4 μM PDZ; for binding intensity (BI): fraction of PDZ depleted, biotinylated RSK1_725–735, triplicates
[1] = system: human PDZ domains (PDZome); test: holdup assay, PDZome-binding profile; conditions: for average BI / maximal BI: PDZome profile
How it was run: (§2)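 Automated holdup in triplicate measured biotinylated (N-terminal TTDS linker) RSK1 725–735 peptides, unphosphorylated or phosphorylated, against E. coli-expressed PDZome v2 domains. Soluble lysate was adjusted to ~4 μM, giving 255 domains for the unphosphorylated and 252 for the phosphorylated peptide. Binding intensity (BI) is the fraction of PDZ depleted from the fluid phase. BI 0.2 was the high-confidence threshold.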

HTRA1 PDZ = HTRA1 PDZ (Homo sapiens, UniProt Q92743); test: holdup assay; type: binding; conditions: ~4 μM PDZ; for binding intensity (BI): fraction of PDZ depleted, biotinylated RSK1_725–735, triplicates; for Kd: read-out: KD, estimated, from BI, estimated 17 μM peptide
HTRA1 PDZ, sequence (Q92743 365-467 limits assumed): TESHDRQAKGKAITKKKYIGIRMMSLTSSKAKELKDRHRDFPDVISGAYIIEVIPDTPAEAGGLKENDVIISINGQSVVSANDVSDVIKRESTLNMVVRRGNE
How it was run: as §1

SYNJ2BP PDZ = target: T1, SYNJ2BP PDZ (Homo sapiens, UniProt P57105); test: holdup assay; type: binding; conditions: ~4 μM PDZ; for binding intensity (BI): fraction of PDZ depleted, biotinylated RSK1_725–735, triplicates
T1 sequence (P57105 13-100 limits assumed): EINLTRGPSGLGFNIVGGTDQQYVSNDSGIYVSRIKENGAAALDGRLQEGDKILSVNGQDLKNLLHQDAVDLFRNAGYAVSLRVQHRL
How it was run: as §1

MAGI2-2 PDZ = MAGI2-2 PDZ (Homo sapiens, UniProt Q86UL8); test: holdup assay; type: binding; conditions: ~4 μM PDZ; for binding intensity (BI): fraction of PDZ depleted, biotinylated RSK1_725–735, triplicates; for Kd: read-out: KD, estimated, from BI, estimated 17 μM peptide
MAGI2-2 PDZ, sequence (Q86UL8 426-510 limits assumed): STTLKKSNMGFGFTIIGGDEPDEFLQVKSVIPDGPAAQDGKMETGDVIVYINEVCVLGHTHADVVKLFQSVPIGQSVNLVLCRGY
How it was run: as §1

DLG4-2 PDZ = test: holdup assay; type: binding, human; conditions: ~4 μM PDZ; for binding intensity (BI): fraction of PDZ depleted, biotinylated RSK1_725–735, triplicates
MAGI1-2 PDZ = MAGI1-2 PDZ (Homo sapiens, UniProt Q96QZ7); test: holdup assay; type: binding; conditions: for binding intensity (BI): fraction of PDZ depleted, biotinylated RSK1_725–735, triplicates; for binding intensity (BI) / Kd: ~4 μM PDZ; for Kd: read-out: KD, estimated, from BI, estimated 17 μM peptide
MAGI1-2 PDZ, sequence (Q96QZ7 472-554 limits assumed): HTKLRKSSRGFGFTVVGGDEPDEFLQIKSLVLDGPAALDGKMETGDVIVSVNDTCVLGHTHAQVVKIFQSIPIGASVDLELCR
How it was run: as §1

PDZRN3-1 PDZ = target: T2, PDZRN3-1 PDZ (Homo sapiens, UniProt Q9UPQ7); test: holdup assay; type: binding; conditions: ~4 μM PDZ; for binding intensity (BI): fraction of PDZ depleted, biotinylated RSK1_725–735, triplicates; for Kd: read-out: KD, estimated, from BI, estimated 17 μM peptide
T2 sequence (Q9UPQ7 249-339 limits assumed): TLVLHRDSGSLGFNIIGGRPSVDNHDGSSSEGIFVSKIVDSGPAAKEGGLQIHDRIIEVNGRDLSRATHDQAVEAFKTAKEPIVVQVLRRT
How it was run: as §1

ARHGEF12 PDZ = target: T3, ARHGEF12 PDZ (Homo sapiens, UniProt Q9NZN5); test: holdup assay; type: binding; conditions: ~4 μM PDZ; for binding intensity (BI): fraction of PDZ depleted, biotinylated RSK1_725–735, triplicates; for Kd: read-out: KD, estimated, from BI, estimated 17 μM peptide
T3 sequence (Q9NZN5 72-151 limits assumed): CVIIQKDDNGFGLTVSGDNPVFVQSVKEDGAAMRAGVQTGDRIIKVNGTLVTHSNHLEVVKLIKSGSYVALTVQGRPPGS
How it was run: as §1

LNX1 −3 PDZ = test: holdup assay; type: binding, human; conditions: ~4 μM PDZ; for binding intensity (BI): fraction of PDZ depleted, biotinylated RSK1_725–735, triplicates; for Kd: read-out: KD, estimated, from BI, estimated 17 μM peptide
How it was run: as §1

GORASP2 PDZ = test: holdup assay; type: binding, human; conditions: ~4 μM PDZ; for binding intensity (BI): fraction of PDZ depleted, biotinylated RSK1_725–735, triplicates; for Kd: read-out: KD, estimated, from BI, estimated 17 μM peptide
How it was run: as §1

MAST1 PDZ = target: T4, MAST1 PDZ (Homo sapiens, UniProt Q9Y2H9); test: holdup assay; type: binding; conditions: ~4 μM PDZ; for binding intensity (BI): fraction of PDZ depleted, biotinylated RSK1_725–735, triplicates; for Kd: read-out: KD, estimated, from BI, estimated 17 μM peptide
T4 sequence (Q9Y2H9 967-1055 limits assumed): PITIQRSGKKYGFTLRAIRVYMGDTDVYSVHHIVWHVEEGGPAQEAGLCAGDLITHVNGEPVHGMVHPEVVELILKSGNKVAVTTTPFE
How it was run: as §1

PDZRN4-1 PDZ = target: T5, PDZRN4-1 PDZ (Homo sapiens, UniProt Q6ZMN7); test: holdup assay; type: binding; conditions: fraction of PDZ depleted; ~4 μM PDZ; biotinylated RSK1_725–735; triplicates
T5 sequence (Q6ZMN7 224-314 limits assumed): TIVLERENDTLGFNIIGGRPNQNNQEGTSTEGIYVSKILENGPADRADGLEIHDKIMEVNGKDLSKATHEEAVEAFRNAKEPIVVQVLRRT
How it was run: as §2

GRID2IP-2 PDZ = GRID2IP-2 PDZ (Homo sapiens, UniProt A4D2P6); test: holdup assay; type: binding; conditions: fraction of PDZ depleted; ~4 μM PDZ; biotinylated RSK1_725–735; triplicates
GRID2IP-2 PDZ, sequence (A4D2P6 279-356 limits assumed): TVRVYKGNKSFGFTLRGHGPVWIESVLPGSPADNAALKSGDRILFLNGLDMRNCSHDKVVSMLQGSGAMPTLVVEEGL
How it was run: as §2

NHERF3-1 PDZ = target: T6, NHERF3-1 PDZ (Homo sapiens, UniProt Q5T2W1); test: holdup assay; type: binding; conditions: ~4 μM PDZ; for binding intensity (BI): fraction of PDZ depleted, biotinylated RSK1_725–735, triplicates; for Kd: read-out: KD, estimated, from BI, estimated 17 μM peptide
T6 sequence (Q5T2W1 9-90 limits assumed): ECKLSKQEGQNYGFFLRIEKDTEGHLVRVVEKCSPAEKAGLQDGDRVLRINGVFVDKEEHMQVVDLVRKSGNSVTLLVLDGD
How it was run: as §1

SNTG2 PDZ = target: T7, SNTG2 PDZ (Homo sapiens, UniProt Q9NY99); test: holdup assay; type: binding; conditions: ~4 μM PDZ; for binding intensity (BI): fraction of PDZ depleted, biotinylated RSK1_725–735, triplicates
T7 sequence (Q9NY99 73-156 limits assumed): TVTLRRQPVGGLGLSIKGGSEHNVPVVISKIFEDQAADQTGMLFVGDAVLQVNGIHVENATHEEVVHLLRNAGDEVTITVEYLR
How it was run: as §1

SCRIB-3 PDZ = test: holdup assay, updated analysis; type: binding, human; conditions: weak partner; automated computational protocol
How it was run: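 The same triplicate holdup datasets (biotinylated RSK1 725–735, unphosphorylated and phosphorylated, vs ~4 μM PDZome lysates) were re-analysed with an updated automated computational protocol. This gave alternative BI values, reported as supplemental values alongside the conventional analysis.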

DFNB31-3 PDZ = test: holdup assay; type: binding, human; conditions: ~4 μM PDZ; for binding intensity (BI): fraction of PDZ depleted, biotinylated RSK1_725–735, triplicates; for Kd: read-out: KD, estimated, from BI, estimated 17 μM peptide
How it was run: as §1

MAGI3-2 PDZ = test: holdup assay; type: binding, human; conditions: fraction of PDZ depleted; ~4 μM PDZ; biotinylated RSK1_725–735; triplicates
How it was run: as §2

PDZD7-3 PDZ = target: T8, PDZD7-3 PDZ (Homo sapiens, UniProt Q9H5P4); test: holdup assay; type: binding; conditions: ~4 μM PDZ; for binding intensity (BI): fraction of PDZ depleted, biotinylated RSK1_725–735, triplicates; for Kd: read-out: KD, estimated, from BI, estimated 17 μM peptide
T8 sequence (Q9H5P4 862-934 limits assumed): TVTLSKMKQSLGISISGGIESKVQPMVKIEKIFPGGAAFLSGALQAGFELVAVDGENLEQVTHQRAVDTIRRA
How it was run: as §1

[2] = BI threshold 0.2, compared to the unphosphorylated peptide
[3] = read-out: KD, estimated, from BI, estimated 17 μM peptide

## phosphorylated RSK1 peptide: RSK1 C-terminal PBM peptide phosphorylated at position −3; same constructs as the unphosphorylated ({Biotin-TTDS}-RRVRKLP[pS]TTL)
GORASP1 PDZ
  binding intensity (BI): 0.23 ± 0.03
  Kd: 53.8 µM
LAP2 PDZ
  binding intensity (BI): 0.28 ± 0.01
SHANK3 PDZ
  binding intensity (BI): 0.07 ± 0.01
  Kd: > 100 µM
GOPC PDZ
  binding intensity (BI): 0.25 ± 0.10
SNX27 PDZ
  binding intensity (BI): 0.47 ± 0.02
[1]; [2]
  number of detectable binders lost: 12
  number of new binders gained: 10
[1]
  average BI: 0.33
  maximal BI: 0.54
HTRA1 PDZ
  binding intensity (BI): 0.36 ± 0.01
  Kd: 27.7 µM
SYNJ2BP PDZ
  binding intensity (BI): 0.54 ± 0.03
MAGI2-2 PDZ
  binding intensity (BI): 0.23 ± 0.03
  Kd: 53.8 µM
DLG4-2 PDZ
  binding intensity (BI): 0.25 ± 0.02
MAGI1-2 PDZ
  binding intensity (BI): 0.15 ± 0.02
  Kd: 92.9 µM
MAGI1-2 PDZ; holdup, phosphorylated vs unphosphorylated
  down regulation of interaction by phosphorylation: a factor of five
PDZRN3-1 PDZ
  binding intensity (BI): 0.45 ± 0.01
  Kd: 18.6 µM
ARHGEF12 PDZ
  binding intensity (BI): 0.05 ± 0.05
  Kd: > 100 µM
LNX1 −3 PDZ
  binding intensity (BI): 0.24 ± 0.07
  Kd: 50.8 µM
GORASP2 PDZ
  binding intensity (BI): 0.19 ± 0.01
  Kd: 69.2 µM
MAST1 PDZ
  binding intensity (BI): 0.08 ± 0.03
  Kd: > 100 µM
PDZRN4-1 PDZ
  binding intensity (BI): 0.54 ± 0.03
GRID2IP-2 PDZ
  binding intensity (BI): 0.00 ± 0.01
NHERF3-1 PDZ
  binding intensity (BI): 0.03 ± 0.01
  Kd: > 100 µM
SNTG2 PDZ
  binding intensity (BI): 0.52 ± 0.05
SCRIB-3 PDZ
  interaction partner by updated analysis: new partners
DFNB31-3 PDZ
  binding intensity (BI): −0.01 ± 0.02
  Kd: > 100 µM
MAGI3-2 PDZ
  binding intensity (BI): 0.28 ± 0.06
PDZD7-3 PDZ
  binding intensity (BI): 0.15 ± 0.03
  Kd: 92.9 µM

## unphosphorylated RSK1 peptide: C-terminal RSK1 PBM peptide; RSK1_725–735 (holdup, SPR), RSK1_729–735 (direct FP), RSK1_683–735 (competitive FP) ({Biotin-TTDS}-RRVRKLPSTTL)
GORASP1 PDZ
  binding intensity (BI): 0.01 ± 0.02
  Kd: > 100 µM
LAP2 PDZ
  binding intensity (BI): −0.02 ± 0.05
LAP2 PDZ; [3]
  Kd: > 100 µM
SHANK3 PDZ
  binding intensity (BI): 0.27 ± 0.03
  Kd: 43 µM
GOPC PDZ
  binding intensity (BI): 0.63 ± 0.05
SNX27 PDZ
  binding intensity (BI): 0.08 ± 0.07
SNX27 PDZ; [3]
  Kd: > 100 µM
[1]
  average BI: 0.42
  maximal BI: 0.77
HTRA1 PDZ
  binding intensity (BI): 0.44 ± 0.03
  Kd: 19.4 µM
SYNJ2BP PDZ
  binding intensity (BI): 0.26 ± 0.07
SYNJ2BP PDZ; [3]
  Kd: 45.4 µM
MAGI2-2 PDZ
  binding intensity (BI): 0.42 ± 0.01
  Kd: 21.2 µM
DLG4-2 PDZ
  binding intensity (BI): 0.11 ± 0.03
DLG4-2 PDZ; [3]
  Kd: > 100 µM
MAGI1-2 PDZ
  binding intensity (BI): 0.43 ± 0.02
  Kd: 20.3 µM
PDZRN3-1 PDZ
  binding intensity (BI): 0.26 ± 0.01
  Kd: 45.4 µM
ARHGEF12 PDZ
  binding intensity (BI): 0.77 ± 0.02
  Kd: 4.2 µM
LNX1 −3 PDZ
  binding intensity (BI): 0.04 ± 0.02
  Kd: > 100 µM
GORASP2 PDZ
  binding intensity (BI): 0.41 ± 0.02
  Kd: 22.1 µM
MAST1 PDZ
  binding intensity (BI): 0.57 ± 0.01
  Kd: 11.1 µM
PDZRN4-1 PDZ
  binding intensity (BI): 0.51 ± 0.02
GRID2IP-2 PDZ
  binding intensity (BI): 0.67 ± 0.02
NHERF3-1 PDZ
  binding intensity (BI): 0.41 ± 0.01
  Kd: 22.1 µM
SNTG2 PDZ
  binding intensity (BI): 0.41 ± 0.02
SNTG2 PDZ; [3]
  Kd: 22.1 µM
SCRIB-3 PDZ
  interaction partner by updated analysis: new interaction partners
DFNB31-3 PDZ
  binding intensity (BI): 0.23 ± 0.04
  Kd: 53.8 µM
MAGI3-2 PDZ
  binding intensity (BI): 0.28 ± 0.03
PDZD7-3 PDZ
  binding intensity (BI): 0.60 ±0.03
  Kd: 9.7 µM
